# Results published in ChEMBL document CHEMBL1759837, “Studies on chemical modification and biology of a natural product, gambogic acid (III): determination of the essential pharmacophore for biological activity” (Eur J Med Chem, 2011).
# Columns and labels:
# Type in all cases: functional, cell-based
# HepG2 = assay: Antiproliferative activity against human HepG2 cells after 24 hrs by MTT assay; details: HepG2, 24 h
# Procedure, shortened: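 Tetrazolium MTT viability test; cells exposed to compound 24 h, absorbance read at 570 nm. Survival ratio = A treated / A control × 100%; IC50 is the concentration giving 50% loss of viability. Eight concentrations in two-fold dilutions, triplicate wells, mean of two separate experiments. Compounds dissolved in DMSO (0.01 mol/L stock); control wells received medium only.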
# SMMC-7721 = assay: Antiproliferative activity against human SMMC7721 cells after 24 hrs by MTT assay; details: SMMC-7721, 24 h
# Procedure, shortened: (§1)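 Cells grown at 37 °C in humidified 5% CO2 with benzylpenicillin and streptomycin. Compounds came from 0.01 mol/L DMSO stocks and were tested at eight two-fold dilutions in triplicate, with medium-only controls, for 24 h. MTT absorbance was read at 570 nm. Survival = A_treatment/A_control × 100. IC50 is the concentration giving 50% viability inhibition, as the mean of two separate experiments.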
# BGC-823 = assay: Antiproliferative activity against human BGC823 cells after 24 hrs by MTT assay; details: BGC-823, 24 h; procedure, shortened: as §1
# MCF7 = assay: Antiproliferative activity against human MCF7 cells after 24 hrs by MTT assay; details: MCF7, 24 h; procedure, shortened: as §1
SMILES,IC50 (HepG2) [µM],IC50 (SMMC-7721) [µM],IC50 (BGC-823) [µM],IC50 (MCF7) [µM]
CC(C)=CCC12OC(C)(C)C3CC(C=C4C(=O)c5ccccc5OC431)C2=O (stereo not drawn),6.77,10.5,20.3,13.9
CC(C)=CCC12OC(C)(C)C3CC(C=C4C(=O)c5cc(O)ccc5OC431)C2=O (stereo not drawn),12.3,20,32.5,20.6
